Measured values as given in publication PMC5343109 (Acta Pharmaceutica Sinica. B, 2016).
“And” between values parts separate entries of the source, which are not always exact repeats. Identical values can stand only once. Marks after values point to notes of the source that are not given here.

Experiments:
p38α MAPK = p38α MAPK (Homo sapiens, UniProt Q16539); assay: p38α MAPK assay; format: biochemical
[1] = tested on: carrageenan-induced rat paw edema; assay: carrageenan-induced rat paw edema anti-inflammatory activity; format: in vivo, albino rats of Wistar strain; details: for inhibition in vivo at 10 mg/kg: Rattus norvegicus, po, 4 h, read-out: Inhibition (anti-inflammatory activity), rat, oral dose 10 mg/kg body weight, after 4h; for Increase in paw edema / Activity relative to diclofenac sodium / Inhibition (anti-inflammatory activity): rat; for Increase in paw edema / Inhibition (anti-inflammatory activity): oral dose 10 mg/kg body weight; for Increase in paw edema: mean±SEM, n=6; for Activity relative to diclofenac sodium: oral dose 10 mg/kg, diclofenac sodium = 100; for Inhibition (anti-inflammatory activity): after 4h, 10 mg/kg
How it was run: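 Wistar rats of either sex, 180–200 g, kept at 25 ± 2 °C, 50 ± 5% relative humidity and a 12 h light/dark cycle, with free food and water until testing. Paw edema after carrageenan was measured by digital plethysmometer. Six animals per group. Groups were compared by Student's t-test, with P < 0.05 taken as significant.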

[2] = tested on: gastric mucosa (ulcerogenic potential); assay: ulcerogenic test; format: in vivo; details: rats, oral dose of 30 mg/kg, mean±SEM, n=6
TNF-α = assay: LPS-induced TNF-α production inhibition in mice; format: in vivo, mice (BALB/c); details: for TNF-α inhibition: LPS-induced TNF-α production in mice, plasma ELISA, mean±SEM, n=6; for ID50: LPS-induced TNF-α release in mice
gastric mucosal tissue = assay: lipid peroxidation in the gastric mucosa; format: in vivo; details: rats, mean±SEM
[3] = DPPH free radical scavenging antioxidant assay; details: 517 nm, 1 mmol/L concentration

Chain of p38α MAPK (Q16539 whole entry): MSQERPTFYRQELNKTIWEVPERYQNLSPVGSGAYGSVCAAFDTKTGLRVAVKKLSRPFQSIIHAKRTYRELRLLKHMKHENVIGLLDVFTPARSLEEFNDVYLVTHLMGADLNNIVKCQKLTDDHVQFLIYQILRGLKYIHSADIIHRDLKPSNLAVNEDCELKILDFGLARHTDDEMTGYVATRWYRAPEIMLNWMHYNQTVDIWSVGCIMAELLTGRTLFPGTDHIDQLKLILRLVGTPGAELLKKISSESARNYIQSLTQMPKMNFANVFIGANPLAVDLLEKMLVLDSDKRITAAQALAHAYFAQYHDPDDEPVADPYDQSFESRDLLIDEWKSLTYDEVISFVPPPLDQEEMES

NC(=O)Nc1ccc(-c2cc(-c3ccc(OCc4ccccc4)cc3)n(-c3ccc([N+](=O)[O-])cc3)n2)cc1 [Compound 3h, 1-[4-[5-(4-(Benzyloxy)phenyl)-1-(4-nitrophenyl)-1H-pyrazol-3-yl]phenyl]urea]
IC50 (p38α MAPK): 67 nM
inhibition in vivo at 10 mg/kg [1]: 68.4%
Increase in paw edema [1]: 0.53 ± 0.12 mL
Activity relative to diclofenac sodium [1]: 83.67
Severity index [2]: 0.91±0.20
TNF-α inhibition (TNF-α): 52.76±2.08%

NC(=O)Nc1ccc(-c2cc(-c3ccc(OCc4ccccc4)cc3)n(-c3ccc(F)cc3)n2)cc1 [Compound 3e, 1-[4-[5-(4-(benzyloxy)phenyl)-1-(4-fluorophenyl)-1H-pyrazol-3-yl]phenyl]urea]
IC50 (p38α MAPK): 48 ± 10 nM
inhibition in vivo at 10 mg/kg [1]: 72.3%
Increase in paw edema [1]: 0.47 ± 0.16 mL
Activity relative to diclofenac sodium [1]: 88.50
Severity index [2]: 0.83±0.22
Lipid peroxidation (gastric mucosal tissue; n=6): 6.08±0.15 nmol MDA/100 mg tissue
TNF-α inhibition (TNF-α): 57.34±3.05%

COc1ccc(O)c(C(C)(C)C)c1 [BHA, butylated hydroxy anisole, reference compound]
percentage antioxidant activity [3]: 71.53%

O=C(O)Cc1ccccc1Nc1c(Cl)cccc1Cl [Diclofenac sodium, diclofenac sodium, reference compound]
inhibition in vivo at 10 mg/kg [1]: 81.6%
Increase in paw edema [1]: 0.31 ± 0.13 mL
Activity relative to diclofenac sodium [1]: 100
Severity index [2]: 1.83±0.27
Lipid peroxidation (gastric mucosal tissue; n=6): 6.52±0.42 nmol MDA/100 mg tissue
Lipid peroxidation (gastric mucosal tissue; n=6, listed as diclofenac sodium): 6.52 ± 0.42 nmol MDA/100 mg tissue

Cc1ccccc1-n1nc(-c2ccc(NC(N)=O)cc2)cc1-c1ccc(OCc2ccccc2)cc1 [Compound 3j, 1-[4-[5-(4-(Benzyloxy)phenyl)-1-(2-methylphenyl)-1H-pyrazol-3-yl]phenyl]urea]
IC50 (p38α MAPK): 123 nM
percentage antioxidant activity [3]: did not exhibit any significant antioxidant activity

COc1ccc(-n2nc(-c3ccc(NC(N)=O)cc3)cc2-c2ccc(OCc3ccccc3)cc2)cc1 [Compound 3o, 1-[4-[5-(4-(Benzyloxy)phenyl)-1-(4-methoxyphenyl)-1H-pyrazol-3-yl]phenyl]urea]
IC50 (p38α MAPK): 170 nM
percentage antioxidant activity [3]: did not exhibit any significant antioxidant activity

NC(=O)Nc1ccc(-c2cc(-c3ccc(OCc4ccccc4)cc3)n(-c3cccc(Cl)c3)n2)cc1 [Compound 3b, 1-[4-[5-(4-(Benzyloxy)phenyl)-1-(3-chlorophenyl)-1H-pyrazol-3-yl]phenyl]urea]
inhibition in vivo at 10 mg/kg [1]: 78.1%
Inhibition (anti-inflammatory activity) [1]: 78.06 ^b %
Increase in paw edema [1]: 0.37 ± 0.20 mL
Activity relative to diclofenac sodium [1]: 95.52
Lipid peroxidation (gastric mucosal tissue; n=6): 5.19±0.48 ^b nmol MDA/100 mg tissue
TNF-α inhibition (TNF-α): 62.45±0.07 ^b %
ID50 (TNF-α): 11.32 mg/kg and 11.32 ^b mg/kg

COc1ccccc1-n1nc(-c2ccc(NC(N)=O)cc2)cc1-c1ccc(OCc2ccccc2)cc1 [Compound 3n, 1-[4-[5-(4-(Benzyloxy)phenyl)-1-(2-methoxyphenyl)-1H-pyrazol-3-yl]phenyl]urea]
IC50 (p38α MAPK): 206 ± 370 nM
percentage antioxidant activity [3]: did not exhibit any significant antioxidant activity

NC(=O)Nc1ccc(-c2cc(-c3ccc(OCc4ccccc4)cc3)n(-c3ccc(Cl)c(Cl)c3)n2)cc1 [Compound 3d, 1-[4-[5-(4-(Benzyloxy)phenyl)-1-(3,4-dichlorophenyl)-1H-pyrazol-3-yl]phenyl]urea]
IC50 (p38α MAPK): 79 nM
inhibition in vivo at 10 mg/kg [1]: 62.2%
Increase in paw edema [1]: 0.64 ± 0.05 mL
Activity relative to diclofenac sodium [1]: 76.17
Severity index [2]: 1.08±0.37 ^b
TNF-α inhibition (TNF-α): 52.60±2.16%

NC(=O)Nc1ccc(-c2cc(-c3ccc(OCc4ccccc4)cc3)n(-c3ccc([N+](=O)[O-])cc3[N+](=O)[O-])n2)cc1 [Compound 3i, 1-[4-[5-(4-(Benzyloxy)phenyl)-1-(2,4-dinitrophenyl)-1H-pyrazol-3-yl]phenyl]urea]
IC50 (p38α MAPK): 112 ± 40 nM

NC(=O)Nc1ccc(-c2cc(-c3ccc(OCc4ccccc4)cc3)n(-c3ccc(Cl)cc3)n2)cc1 [Compound 3c, 1-[4-[5-(4-(Benzyloxy)phenyl)-1-(4-chlorophenyl)-1H-pyrazol-3-yl]phenyl]urea]
percentage antioxidant activity [3]: 75.06%
inhibition in vivo at 10 mg/kg [1]: 80.9%
Inhibition (anti-inflammatory activity) [1]: 80.93 ^b %
Increase in paw edema [1]: 0.32 ± 0.06 mL
Activity relative to diclofenac sodium [1]: 99.03
Lipid peroxidation (gastric mucosal tissue; n=6): 5.12±0.55 ^b nmol MDA/100 mg tissue
TNF-α inhibition (TNF-α): 62.56±0.24%
ID50 (TNF-α): 9.67 mg/kg and 9.67 ^b mg/kg

Cc1cccc(C)c1-n1nc(-c2ccc(NC(N)=O)cc2)cc1-c1ccc(OCc2ccccc2)cc1 [Compound 3m, 1-[4-[5-(4-(Benzyloxy)phenyl)-1-(2,6-dimethylphenyl)-1H-pyrazol-3-yl]phenyl]urea]
IC50 (p38α MAPK): 270 nM

NC(=O)Nc1ccc(-c2cc(-c3ccc(OCc4ccccc4)cc3)n(-c3ccccc3Cl)n2)cc1 [Compound 3a, 1-[4-[5-(4-(Benzyloxy)phenyl)-1-(2-chlorophenyl)-1H-pyrazol-3-yl]phenyl]urea]
IC50 (p38α MAPK): 39 ± 40 nM
inhibition in vivo at 10 mg/kg [1]: 76.2%
Inhibition (anti-inflammatory activity) [1]: 76.19 ^b %
Increase in paw edema [1]: 0.40 ± 0.08 mL
Activity relative to diclofenac sodium [1]: 93.23
Severity index [2]: 0.67±0.25 ^b
Lipid peroxidation (gastric mucosal tissue; n=6): 5.47±0.44 ^b nmol MDA/100 mg tissue
TNF-α inhibition (TNF-α): 60.87±2.65 ^b %
ID50 (TNF-α): 19.98 mg/kg

NC(=O)Nc1ccc(-c2cc(-c3ccc(OCc4ccccc4)cc3)n(-c3ccc(Br)cc3)n2)cc1 [Compound 3g, 1-[4-[5-(4-(Benzyloxy)phenyl)-1-(4-bromophenyl)-1H-pyrazol-3-yl]phenyl]urea]
inhibition in vivo at 10 mg/kg [1]: 74%
Inhibition (anti-inflammatory activity) [1]: 74.01 ^b %
Increase in paw edema [1]: 0.44 ± 0.06 mL
Activity relative to diclofenac sodium [1]: 90.56
Severity index [2]: 0.75±0.27
Lipid peroxidation (gastric mucosal tissue; n=6): 6.02±0.17 ^a nmol MDA/100 mg tissue
TNF-α inhibition (TNF-α): 58.13±0.28%

Cc1cccc(-n2nc(-c3ccc(NC(N)=O)cc3)cc2-c2ccc(OCc3ccccc3)cc2)c1 [Compound 3k, 1-[4-[5-(4-(Benzyloxy)phenyl)-1-(3-methylphenyl)-1H-pyrazol-3-yl]phenyl]urea]
IC50 (p38α MAPK): 210 ± 110 nM

Cc1ccc(-n2nc(-c3ccc(NC(N)=O)cc3)cc2-c2ccc(OCc3ccccc3)cc2)cc1 [Compound 3l, 1-[4-[5-(4-(Benzyloxy)phenyl)-1-(4-methylphenyl)-1H-pyrazol-3-yl]phenyl]urea]
IC50 (p38α MAPK): 169 ± 70 nM

NC(=O)Nc1ccc(-c2cc(-c3ccc(OCc4ccccc4)cc3)n(-c3ccc(F)c(Cl)c3)n2)cc1 [Compound 3f, 1-[4-[5-(4-(Benzyloxy)phenyl)-1-(3-chloro-4-fluorophenyl)-1H-pyrazol-3-yl]phenyl] urea]
IC50 (p38α MAPK): 110 ± 170 nM

C[S+]([O-])c1ccc(-c2nc(-c3ccncc3)c(-c3ccc(F)cc3)[nH]2)cc1 (stereo not shown) [SB 203580, reference compound]
TNF-α inhibition (TNF-α): 52.11±1.08 ^b %
ID50 (TNF-α): 28.40 mg/kg and 28.40 ^b mg/kg
